Experimental data: ChEMBL document CHEMBL4425101, “Design, Synthesis, and Characterization of Cyclic Peptidomimetics of the Inducible Nitric Oxide Synthase Binding Epitope That Disrupt the Protein-Protein Interaction Involving SPRY Domain-Containing Suppressor of Cytokine Signaling Box Protein (SPSB) 2 and Inducible Nitric Oxide Synthase” (J Med Chem, 2016)
Active and inactive are the calls of the source. The rule behind the calls is not given here. Where a SMILES comes first, the peptide text is derived from it. Bridges are numbered along the chain shown (N, C = ends).

Legend:
[1] = target: T1, SPRY domain-containing SOCS box protein 2 (Mus musculus) (UniProt O88838); experiment: Binding affinity to recombinant GST-tagged mouse SPSB2 (12 to 224 residues) expressed in Escherichia coli BL21 (DE3) assessed as dissociation rate by SPR analysis
T1 sequence (whole entry): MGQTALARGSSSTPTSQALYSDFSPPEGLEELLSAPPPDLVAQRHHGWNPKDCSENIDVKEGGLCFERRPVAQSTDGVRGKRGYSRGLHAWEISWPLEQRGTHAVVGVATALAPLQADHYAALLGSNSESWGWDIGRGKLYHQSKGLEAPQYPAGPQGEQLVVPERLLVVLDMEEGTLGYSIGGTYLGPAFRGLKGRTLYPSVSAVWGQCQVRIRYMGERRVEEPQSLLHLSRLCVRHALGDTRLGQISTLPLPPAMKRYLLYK
Method in brief: (§1)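 SPSB2 amine-coupled to a CM5 sensor chip. Peptidomimetics flowed over at increasing concentrations in running buffer (10 mM HEPES, 150 mM NaCl, 3 mM EDTA, 0.05% Tween 20, pH 7.4) at 25 °C. Sensorgrams fitted to a single-site binding model.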

[2] = target: T1, SPRY domain-containing SOCS box protein 2 (Mus musculus); experiment: Ratio of Kd for recombinant GST-tagged mouse SPSB2 (12 to 224 residues) expressed in Escherichia coli BL21 (DE3) by ITC method to Kd for recombinant GST-tagged mouse SPSB2 (12 to 224 residues) expressed in Escherichia coli BL21 by SPR analysis
[3] = target: T1, SPRY domain-containing SOCS box protein 2 (Mus musculus); experiment: Binding affinity to recombinant GST-tagged mouse SPSB2 (12 to 224 residues) expressed in Escherichia coli BL21 (DE3) assessed as association rate by SPR analysis; method in brief: as §1
[4] = target: T1, SPRY domain-containing SOCS box protein 2 (Mus musculus); experiment: Binding affinity to mouse 5-F-Trp-SPSB2 assessed as downward shift of Trp207 residue resonance at protein to compound molar ratio of 1:5 by 19F-NMR spectroscopy
Method in brief: (§2)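 19F NMR of 5F-Trp-labelled SPSB2 with added peptidomimetic, recorded at 30 °C and 564 MHz on a cryoprobe tuned to 19F.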

[5] = target: T1, SPRY domain-containing SOCS box protein 2 (Mus musculus); experiment: Potency index, ratio of Ac-DINNNNH2 Kd to compound Kd for recombinant GST-tagged mouse SPSB2 (12 to 224 residues) expressed in Escherichia coli BL21 (DE3) by SPR analysis
Mus musculus = organism: Mus musculus; experiment: Inhibition of recombinant GST-tagged mouse SPSB2 (12 to 224 residues) expressed in Escherichia coli BL21 (DE3)/ full length iNOS (unknown origin) interaction in LPS/IFN-gamma-stimulated mouse BMDM assessed as reduction in iNOS level preincubated for 2 hrs measured after 1 hr by Western blot analysis
Method in brief: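 Lysates of cultured murine BMDM incubated 2 h with 2.5 μg/mL GST-SPSB2 SPRY domain or GST alone, with or without 10 μM peptidomimetic. Then 1 h with glutathione Sepharose beads to pull down the complex. Bound iNOS detected by reducing SDS-PAGE, anti-iNOS immunoblot and ECL. Membrane reprobed with anti-GST to check loading.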

[6] = target: T2, SPRY domain-containing SOCS box protein 2 (Mus musculus, UniProt O88838); experiment: Binding affinity to recombinant GST-tagged mouse SPSB2 (12 to 224 residues) expressed in Escherichia coli BL21 (DE3) by SPR analysis; method in brief: as §1
T2 sequence (O88838 whole entry): T1 sequence (whole entry)

[7] = target: T2, SPRY domain-containing SOCS box protein 2; experiment: Binding affinity to recombinant GST-tagged mouse SPSB2 (12 to 224 residues) expressed in Escherichia coli BL21 (DE3) by ITC method
Method in brief: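 ITC at 25 °C in 50 mM phosphate pH 7.4, 150 mM NaCl. Cell held 50 μM SPSB2, buffer-exchanged on a PD-10 column; syringe held compound from a 5 mM stock. Stirred at 1000 rpm. One 0.2 μL injection, then 29 injections of 1 μL. KD and ΔH from a nonlinear least-squares fit to a one-set-of-sites (1:1) model.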

[8] = target: T1, SPRY domain-containing SOCS box protein 2 (Mus musculus); experiment: Binding affinity to mouse 5-F-Trp-SPSB2 assessed as induction of sharpening of Trp207 resonance by measuring increase in peak height at protein to compound molar ratio of 1:5 by 19F-NMR spectroscopy; method in brief: as §2

Molecule | K [1] [×10⁻² /s] | K [3] [×10⁵ /M/s] | Activity [4] | Inhibition of SPSB2-iNOS interaction (qualitative) (Mus musculus) | Kd [6] [nM] | Kd [7] [nM] | other results
CC[C@H](C)[C@@H]1NC(=O)[C@@H](CC(=O)O)OCc2ccccc2NC(=O)[C@H](CC(N)=O)NC(=O)[C@H](CC(N)=O)NC(=O)[C@@H](CC(N)=O)NC1=O | 2 | 8.6 | Active | Active | – | – | Ratio [2]: 1.5; Ratio [5]: 10
CC[C@H](C)[C@@H]1NC(=O)[C@@H](CC(=O)O)OCC(=O)N(C)NC(=O)[C@H](CC(N)=O)NC(=O)[C@H](CC(N)=O)NC(=O)[C@H](CC(N)=O)NC1=O | – | – | – | – | 99 | 83 | –
CC[C@H](C)[C@@H]1NC(=O)[C@H](CC(=O)O)OCCNC(=O)[C@H](CC(N)=O)NC(=O)[C@H](CC(N)=O)NC(=O)[C@H](CC(N)=O)NC1=O | – | – | – | – | 465 | 442 | –
CC[C@H](C)[C@@H]1NC(=O)[C@@H](CC(=O)O)NC(=O)c2ccccc2NC(=O)[C@H](CC(N)=O)NC(=O)[C@H](CC(N)=O)NC(=O)[C@@H](CC(N)=O)NC1=O | 6 | 11 | Active | Active | – | – | –
CC[C@H](C)[C@@H]1NC(=O)[C@H](CC(=O)O)NC(=O)[C@H](C(C)C)NC(=O)[C@@H](NC(C)=O)CSSC[C@@H](C(N)=O)NC(=O)[C@H](CC(N)=O)NC(=O)[C@H](CC(N)=O)NC(=O)[C@H](CC(N)=O)NC1=O (Ac-CVDINNNC-NH2; disulfide 1-8) | – | – | Active | – | – | – | –
H-KEEKDINNNVKKT-OH | – | – | – | – | – | 13 | –
CC[C@H](C)[C@@H]1NC(=O)[C@@H](CC(=O)O)OCC(=O)N(C)NC(=O)[C@H](CC(N)=O)NC(=O)[C@H](CC(N)=O)NC(=O)[C@@H](CC(N)=O)NC1=O | 8 | 11.9 | Active | Active | – | – | –
CC[C@H](C)[C@@H]1NC(=O)[C@@H](CC(=O)O)OCc2ccccc2NC(=O)[C@H](CC(N)=O)NC(=O)[C@H](CC(N)=O)NC(=O)[C@H](CC(N)=O)NC1=O | – | – | – | – | 29 | 45 | –
CC[C@@H](C)[C@@H]1NC(=O)[C@H](CC(=O)O)OCCNC(=O)[C@@H](CC(N)=O)NC(=O)[C@@H](CC(N)=O)NC(=O)[C@@H](CC(N)=O)NC1=O | 26 | 4.7 | inactive | Active | – | – | Activity [8]: 25%
CC[C@H](C)[C@@H]1NC(=O)[C@H](CC(=O)O)NC(=O)c2ccccc2NC(=O)[C@H](CC(N)=O)NC(=O)[C@H](CC(N)=O)NC(=O)[C@H](CC(N)=O)NC1=O | – | – | – | – | 54 | 49 | –
